Data on 15 compounds can be found in ChEMBL document CHEMBL1152128, “Catalytic site-selective synthesis and evaluation of a series of erythromycin analogs” (2008).

One test has as its system Staphylococcus aureus. The experiment in a line: Antibacterial activity against Staphylococcus aureus ATCC 29213. The class given is functional. In short, it runs like this:
(§1)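 Broth microdilution MIC in Mueller Hinton II broth, 384-well format, quadruplicate wells. The compound is serially diluted two-fold from DMSO stocks, with final concentrations half of 64 to 0.0625 µg/mL. The inoculum is a 0.5 McFarland culture diluted 100-fold, mixed 1:1 with compound to 20 µL per well. Plates are incubated 24 h at 35 °C. MIC is the lowest concentration with no visible growth; OD620 is also read.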

For the next test, the system named is Enterococcus faecalis. The experiment in a line: Antibacterial activity against Enterococcus faecalis ATCC 29212. The class given is functional. The procedure, abridged: as §1

Values after ≈ are worked out from the molar mass of the structure shown.

As usually defined, the MIC is the lowest concentration that inhibits growth of the organism. In the case of `CCC(=O)O[C@H]1[C@H](O[C@@H]2[C@@H](C)[C@H](O[C@H]3C[C@@](C)(OC)[C@@H](OP(=O)(Oc4ccccc4)Oc4ccccc4)[C@H](C)O3)[C@@H](C)C(=O)O[C@H](CC)[C@](C)(O)[C@H](OC(=O)CC)[C@@H](C)C(=O)[C@H](C)C[C@]2(C)O)O[C@H](C)C[C@@H]1N(C)C`, the MIC against Staphylococcus aureus and against Enterococcus faecalis was > 32 µg/mL throughout.

Take `CCCCCCCC(=O)O[C@H]1[C@H](O[C@@H]2[C@@H](C)[C@H](O[C@H]3C[C@@](C)(OC)[C@@H](OP(=O)(Oc4ccccc4)Oc4ccccc4)[C@H](C)O3)[C@@H](C)C(=O)O[C@H](CC)[C@](C)(O)[C@H](OC(=O)CCCCCCC)[C@@H](C)C(=O)[C@H](C)C[C@]2(C)O)O[C@H](C)C[C@@H]1N(C)C`: the MIC with Staphylococcus aureus and in the test with Enterococcus faecalis was > 32 µg/mL each time.

On to `C=CCCC(=O)O[C@H]1[C@H](O[C@@H]2[C@@H](C)[C@H](O[C@H]3C[C@@](C)(OC)[C@@H](O)[C@H](C)O3)[C@@H](C)C(=O)O[C@H](CC)[C@](C)(O)[C@H](OC(=O)CCC=C)[C@@H](C)C(=O)[C@H](C)C[C@]2(C)O)O[C@H](C)C[C@@H]1N(C)C`, for which the MIC against Staphylococcus aureus is 32 µg/mL (≈ 35.6 µM); with Enterococcus faecalis, > 32 µg/mL.

With `CC[C@H]1OC(=O)[C@H](C)[C@@H](O[C@H]2C[C@@](C)(OC)[C@@H](OP(=O)(Oc3ccccc3)Oc3ccccc3)[C@H](C)O2)[C@H](C)[C@@H](O[C@@H]2O[C@H](C)C[C@H](N(C)C)[C@H]2OC(C)=O)[C@@](C)(O)C[C@@H](C)C(=O)[C@H](C)[C@@H](OC(=O)CCNC(=O)OC(C)(C)C)[C@@]1(C)O`, the MIC against Staphylococcus aureus and in the test with Enterococcus faecalis was > 32 µg/mL throughout.

For the compound `C=CCCC(=O)O[C@H]1[C@H](O[C@@H]2[C@@H](C)[C@H](O[C@H]3C[C@@](C)(OC)[C@@H](OP(=O)(Oc4ccccc4)Oc4ccccc4)[C@H](C)O3)[C@@H](C)C(=O)O[C@H](CC)[C@](C)(O)[C@H](OC(=O)CCC=C)[C@@H](C)C(=O)[C@H](C)C[C@]2(C)O)O[C@H](C)C[C@@H]1N(C)C`, the MIC against Staphylococcus aureus and against Enterococcus faecalis was > 32 µg/mL each time.

As to `CC[C@H]1OC(=O)[C@H](C)[C@@H](O[C@H]2C[C@@](C)(OC)[C@@H](O)[C@H](C)O2)[C@H](C)[C@@H](O[C@@H]2O[C@H](C)C[C@H](N(C)C)[C@H]2O)[C@](C)(O)C[C@@H](C)C(=O)[C@H](C)[C@@H](O)[C@]1(C)O` [ERYTHROMYCIN], the MIC came to 1 µg/mL (≈ 1.36 µM) against Staphylococcus aureus and 2 µg/mL (≈ 2.73 µM) with Enterococcus faecalis.

For the compound `CCCCCCCC(=O)O[C@@H]1[C@@H](C)C(=O)[C@H](C)C[C@](C)(O)[C@H](O[C@@H]2O[C@H](C)C[C@H](N(C)C)[C@H]2O)[C@@H](C)[C@H](O[C@H]2C[C@@](C)(OC)[C@@H](OC(=O)CCCCCCC)[C@H](C)O2)[C@@H](C)C(=O)O[C@H](CC)[C@]1(C)O`, the MIC in the test with Staphylococcus aureus and in the test on Enterococcus faecalis was > 32 µg/mL each time.

Take `CC[C@H]1OC(=O)[C@H](C)[C@@H](O[C@H]2C[C@@](C)(OC)[C@@H](O)[C@H](C)O2)[C@H](C)[C@@H](O[C@@H]2O[C@H](C)C[C@H](N(C)C)[C@H]2OC(C)=O)[C@@](C)(O)C[C@@H](C)C(=O)[C@H](C)[C@@H](OC(=O)CCNC(=O)OC(C)(C)C)[C@@]1(C)O`: the MIC was 32 µg/mL (≈ 33.8 µM) with Staphylococcus aureus and > 32 µg/mL against Enterococcus faecalis.

Consider `CC[C@H]1OC(=O)[C@H](C)[C@@H](O[C@H]2C[C@@](C)(OC)[C@@H](O)[C@H](C)O2)[C@H](C)[C@@H](O[C@@H]2O[C@H](C)C[C@H](N(C)C)[C@H]2OC(=O)CCNC(=O)OC(C)(C)C)[C@@](C)(O)C[C@@H](C)C(=O)[C@H](C)[C@@H](OC(=O)CCNC(=O)OC(C)(C)C)[C@@]1(C)O`, for which the MIC in the test on Staphylococcus aureus and in the test with Enterococcus faecalis was > 32 µg/mL each time.

As for `CCC(=O)O[C@H]1[C@H](O[C@@H]2[C@@H](C)[C@H](O[C@H]3C[C@@](C)(OC)[C@@H](O)[C@H](C)O3)[C@@H](C)C(=O)O[C@H](CC)[C@](C)(O)[C@H](OC(=O)CC)[C@@H](C)C(=O)[C@H](C)C[C@]2(C)O)O[C@H](C)C[C@@H]1N(C)C`, the minimal inhibitory concentration (MIC) with Staphylococcus aureus and with Enterococcus faecalis was 32 µg/mL (≈ 37.8 µM) in each case.

For the compound `C=CCCC(=O)O[C@@H]1[C@@H](C)C(=O)[C@H](C)C[C@](C)(O)[C@H](O[C@@H]2O[C@H](C)C[C@H](N(C)C)[C@H]2O)[C@@H](C)[C@H](O[C@H]2C[C@@](C)(OC)[C@@H](O)[C@H](C)O2)[C@@H](C)C(=O)O[C@H](CC)[C@]1(C)O`, the MIC is 16 µg/mL (≈ 19.6 µM) in the test with Staphylococcus aureus and 32 µg/mL (≈ 39.2 µM) against Enterococcus faecalis.

Regarding `CCCCCCCC(=O)O[C@H]1[C@H](O[C@@H]2[C@@H](C)[C@H](O[C@H]3C[C@@](C)(OC)[C@@H](O)[C@H](C)O3)[C@@H](C)C(=O)O[C@H](CC)[C@](C)(O)[C@H](OC(=O)CCCCCCC)[C@@H](C)C(=O)[C@H](C)C[C@]2(C)O)O[C@H](C)C[C@@H]1N(C)C`, the MIC in the test on Staphylococcus aureus and in the test on Enterococcus faecalis was > 32 µg/mL in each case.

For `CCC(=O)O[C@@H]1[C@@H](C)C(=O)[C@H](C)C[C@](C)(O)[C@H](O[C@@H]2O[C@H](C)C[C@H](N(C)C)[C@H]2O)[C@@H](C)[C@H](O[C@H]2C[C@@](C)(OC)[C@@H](O)[C@H](C)O2)[C@@H](C)C(=O)O[C@H](CC)[C@]1(C)O`, the minimum inhibitory concentration (MIC) against Staphylococcus aureus came to 16 µg/mL (≈ 20.3 µM); in the test with Enterococcus faecalis it was 32 µg/mL (≈ 40.5 µM).

With `CCCCCCCC(=O)O[C@@H]1[C@@H](C)C(=O)[C@H](C)C[C@](C)(O)[C@H](O[C@@H]2O[C@H](C)C[C@H](N(C)C)[C@H]2O)[C@@H](C)[C@H](O[C@H]2C[C@@](C)(OC)[C@@H](O)[C@H](C)O2)[C@@H](C)C(=O)O[C@H](CC)[C@]1(C)O`, the minimal inhibitory concentration (MIC) against Staphylococcus aureus and in the test with Enterococcus faecalis was 32 µg/mL (≈ 37.2 µM) in each case.

As to `CC[C@H]1OC(=O)[C@H](C)[C@@H](O[C@H]2C[C@@](C)(OC)[C@@H](O)[C@H](C)O2)[C@H](C)[C@@H](O[C@@H]2O[C@H](C)C[C@H](N(C)C)[C@H]2O)[C@@](C)(O)C[C@@H](C)C(=O)[C@H](C)[C@@H](OC(=O)CCNC(=O)OC(C)(C)C)[C@@]1(C)O`, the MIC against Staphylococcus aureus was 32 µg/mL (≈ 35.4 µM); in the test with Enterococcus faecalis it was > 32 µg/mL.
